Data from ChEMBL document CHEMBL5058577, “EUbOPEN Chemogenomics Library 2 (Multiplex)” (2022).

System: U2OS
Test: Multiplex assay against U2OS
Assay type: toxicity, cell-based
Settings: human
Procedure, shortened: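 Live cells carried four stains from seeding: Hoechst33342, BioTracker Green Microtubule Cytoskeleton Dye, MitoTracker Red and Annexin V Alexa Fluor 680. They were imaged on a CQ1 microscope at 37°C and 5% CO2 after compound addition. Using CellPathfinder machine-learning gating, cells were split into Hoechst high-intensity objects or normal cells, normal cells into healthy, pyknosed or fragmented nuclei, and pyknosed cells into mitotic or apoptotic; tubulin, mitochondrial-mass and membrane-permeability phenotypes are per cents of healthy-nucleus cells.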

[1] = 12 h, 1 µM, compound concentration 1 uM, replicate 1
[2] = 12 h, 1 µM, compound concentration 1 uM, replicate 2
[3] = 12 h, 10 µM, compound concentration 10 uM, replicate 1
[4] = 12 h, 10 µM, compound concentration 10 uM, replicate 2
[5] = 24 h, 1 µM, compound concentration 1 uM, replicate 1
[6] = 24 h, 1 µM, compound concentration 1 uM, replicate 2
[7] = 24 h, 10 µM, compound concentration 10 uM, replicate 1
[8] = 24 h, 10 µM, compound concentration 10 uM, replicate 2
[9] = 48 h, 1 µM, compound concentration 1 uM, replicate 1
[10] = 48 h, 1 µM, compound concentration 1 uM, replicate 2
[11] = 48 h, 10 µM, compound concentration 10 uM, replicate 1
[12] = 48 h, 10 µM, compound concentration 10 uM, replicate 2

## CN1CCN(c2cc(-c3ccccc3)nc(N)n2)CC1
[1]
  Population Apoptotic (%): 80%
  Population Fragmented Nuclei (%): 32%
  Population Healthy Nuclei (%): 61%
  Population Hoechst High Intensity Objects (%): 2%
  Population Membrane Permeable-Phenotype (%): 5%
  Population Mitochondria Different-Phenotype (%): 2%
  Population Mitotic Cells (%): 20%
  Population Normal (%): 97%
  Population Pyknosed Nuclei (%): 6%
  Population Tubulin-Different-Phenotype (%): 2%
  Total Cell Count: 235
[2]
  Population Apoptotic (%): 62%
  Population Fragmented Nuclei (%): 17%
  Population Healthy Nuclei (%): 76%
  Population Hoechst High Intensity Objects (%): 1%
  Population Membrane Permeable-Phenotype (%): 7%
  Population Mitochondria Different-Phenotype (%): 5%
  Population Mitotic Cells (%): 37%
  Population Normal (%): 98%
  Population Pyknosed Nuclei (%): 5%
  Population Tubulin-Different-Phenotype (%): 11%
  Total Cell Count: 141
[3]
  Population Apoptotic (%): 86%
  Population Fragmented Nuclei (%): 30%
  Population Healthy Nuclei (%): 63%
  Population Hoechst High Intensity Objects (%): 0%
  Population Membrane Permeable-Phenotype (%): 5%
  Population Mitochondria Different-Phenotype (%): 3%
  Population Mitotic Cells (%): 13%
  Population Normal (%): 99%
  Population Pyknosed Nuclei (%): 6%
  Population Tubulin-Different-Phenotype (%): 3%
  Total Cell Count: 252
[4]
  Population Apoptotic (%): 73%
  Population Fragmented Nuclei (%): 8%
  Population Healthy Nuclei (%): 80%
  Population Hoechst High Intensity Objects (%): 1%
  Population Membrane Permeable-Phenotype (%): 10%
  Population Mitotic Cells (%): 26%
  Population Normal (%): 98%
  Population Pyknosed Nuclei (%): 10%
  Population Tubulin-Different-Phenotype (%): 7%
  Total Cell Count: 139
[5]
  Population Apoptotic (%): 86%
  Population Fragmented Nuclei (%): 25%
  Population Healthy Nuclei (%): 65%
  Population Hoechst High Intensity Objects (%): 1%
  Population Membrane Permeable-Phenotype (%): 7%
  Population Mitochondria Different-Phenotype (%): 1%
  Population Mitotic Cells (%): 13%
  Population Normal (%): 98%
  Population Pyknosed Nuclei (%): 8%
  Population Tubulin-Different-Phenotype (%): 4%
  Total Cell Count: 278
[6]
  Population Apoptotic (%): 80%
  Population Fragmented Nuclei (%): 21%
  Population Healthy Nuclei (%): 73%
  Population Membrane Permeable-Phenotype (%): 6%
  Population Mitotic Cells (%): 20%
  Population Pyknosed Nuclei (%): 5%
  Population Tubulin-Different-Phenotype (%): 9%
  Total Cell Count: 177
[7]
  Population Apoptotic (%): 100%
  Population Fragmented Nuclei (%): 23%
  Population Healthy Nuclei (%): 69%
  Population Hoechst High Intensity Objects (%): 1%
  Population Membrane Permeable-Phenotype (%): 9%
  Population Mitochondria Different-Phenotype (%): 3%
  Population Mitotic Cells (%): 0%
  Population Normal (%): 98%
  Population Pyknosed Nuclei (%): 6%
  Population Tubulin-Different-Phenotype (%): 7%
  Total Cell Count: 287
[8]
  Population Apoptotic (%): 81%
  Population Fragmented Nuclei (%): 12%
  Population Healthy Nuclei (%): 80%
  Population Hoechst High Intensity Objects (%): 2%
  Population Membrane Permeable-Phenotype (%): 4%
  Population Mitochondria Different-Phenotype (%): 4%
  Population Mitotic Cells (%): 18%
  Population Normal (%): 97%
  Population Tubulin-Different-Phenotype (%): 2%
  Total Cell Count: 166
[9]
  Population Apoptotic (%): 83%
  Population Fragmented Nuclei (%): 21%
  Population Healthy Nuclei (%): 69%
  Population Hoechst High Intensity Objects (%): 2%
  Population Membrane Permeable-Phenotype (%): 5%
  Population Mitochondria Different-Phenotype (%): 1%
  Population Mitotic Cells (%): 16%
  Population Normal (%): 97%
  Population Pyknosed Nuclei (%): 9%
  Population Tubulin-Different-Phenotype (%): 2%
  Total Cell Count: 409
[10]
  Population Apoptotic (%): 69%
  Population Fragmented Nuclei (%): 19%
  Population Healthy Nuclei (%): 75%
  Population Hoechst High Intensity Objects (%): 3%
  Population Mitochondria Different-Phenotype (%): 2%
  Population Mitotic Cells (%): 30%
  Population Normal (%): 96%
  Population Pyknosed Nuclei (%): 5%
  Population Tubulin-Different-Phenotype (%): 7%
  Total Cell Count: 267
[11]
  Population Apoptotic (%): 100%
  Population Fragmented Nuclei (%): 19%
  Population Healthy Nuclei (%): 71%
  Population Hoechst High Intensity Objects (%): 1%
  Population Membrane Permeable-Phenotype (%): 5%
  Population Mitochondria Different-Phenotype (%): 3%
  Population Mitotic Cells (%): 0%
  Population Normal (%): 98%
  Population Pyknosed Nuclei (%): 8%
  Population Tubulin-Different-Phenotype (%): 6%
  Total Cell Count: 420
[12]
  Population Apoptotic (%): 88%
  Population Fragmented Nuclei (%): 11%
  Population Healthy Nuclei (%): 78%
  Population Membrane Permeable-Phenotype (%): 2%
  Population Mitotic Cells (%): 12%
  Population Pyknosed Nuclei (%): 10%
  Population Tubulin-Different-Phenotype (%): 1%
  Total Cell Count: 254
